Data on 2 compounds can be found in paper PMC11822521 (ACS Omega, 2025).

Structures are written as SMILES.

For assay [1], the target named is T1, VHR (Homo sapiens, UniProt P51452). Briefly: Michaelis–Menten kinetic assay of VHR with OMFP. Format: biochemical. The note with it: read-out: Michaelis–Menten constant (Km); OMFP as substrate of VHR. In a few lines: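 Full-length human His8-VHR expressed in E. coli, fixed at 2.5 nM, with OMFP titrated. Enzyme preincubated 20 min at room temperature, then substrate added. Fluorescence (ex 485/em 535 nm) read kinetically for 10 min. Initial velocities were background-corrected against no-enzyme wells and fitted to the Michaelis–Menten equation.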
T1 sequence (P51452 whole entry): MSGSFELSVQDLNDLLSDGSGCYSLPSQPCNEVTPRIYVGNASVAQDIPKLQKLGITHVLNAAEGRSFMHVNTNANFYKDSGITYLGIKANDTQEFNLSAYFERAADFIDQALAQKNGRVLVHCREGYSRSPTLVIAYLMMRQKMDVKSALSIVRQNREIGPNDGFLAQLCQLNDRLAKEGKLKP

For assay [2], the target named is T1, VHR. Briefly: VHR dose–response inhibition assay with OMFP substrate. Format: biochemical. In a few lines: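 Ten-point curves, 100 μM to 5 nM final, in triplicate, with DMSO vehicle. Human His8-VHR (2.5 nM final) in pH 6 Bis-tris buffer with DTT and Tween-20 was preincubated with compound 20 min at room temperature. Reaction started with OMFP (6 μM final) and read at ex 485/em 535 nm for 10 min. Slopes were normalized to no-enzyme and vehicle controls and fitted to a four-parameter variable-slope model.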

Assay [3] concerns the target T1, VHR. Briefly: Isothermal titration calorimetry. Format: binding. The note with it: dissociation constant (KD), ITC; mean of two independent experiments ± SEM. In a few lines:
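Run at 25 °C on full-length human VHR (His8-tagged, E. coli-expressed, Ni-NTA purified). Protein was 60–285 μM in PBS with 5% DMSO in the cell. Test compound (0.3–5 mM in the same buffer) was added as 20 injections of 6 μL. Baseline came from compound injected into buffer alone. KD was the mean of two independent runs.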
(ITC needs no label: the signal is the heat of the interaction.)

As a reminder, the Km is the substrate concentration at which the rate is half of its maximum. For `COc1ccc2c(c1)Oc1cc(OP(=O)(O)O)ccc1C21OC(=O)c2ccccc21` (stereo not drawn) [OMFP, 3-O-methylfluorescein phosphate], in assay [1], the Km turned out to be 5.4 µM.

The IC50 is the point on the concentration scale where inhibition reaches its midpoint. A lower IC50 goes with greater potency in that assay. By Kd is commonly meant the equilibrium constant for the complex coming apart. A high value points to a looser complex. The compound `O=P(O)(O)C(F)(F)c1cccc(-c2cccc(-c3cscn3)c2)c1` [SBP-4929, (Difluoro(3′-(thiazol-4-yl)-[1,1′-biphenyl]-3-yl)methyl)phosphonic Acid] yielded an IC50 in assay [2] of 4.1 ± 1.8 µM. Further, in assay [3], the Kd was 7.6 ± 0.2 µM.
